According to ChEMBL document CHEMBL4834426, “Antimalarial Benzimidazole Derivatives Incorporating Phenolic Mannich Base Side Chains Inhibit Microtubule and Hemozoin Formation: Structure-Activity Relationship and In Vivo Oral Efficacy Studies” (J Med Chem, 2021):
In brackets after ≈: the same amount, converted by molar mass. Activity calls are given as the source filed them. The calls are words filed in the database; no cut-off is given here.

Columns and labels:
Plasmodium falciparum [1] = test: Antiplasmodial activity against […] Plasmodium falciparum NF54 late gametocytes transfected with GFP-Luc […] at 5 uM incubated for 48 hrs by microscopy based luciferase reporter gene assay relative to control; format: functional
Procedure, shortened: (§1)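 NF54-Pfs16-GFP-Luc gametocytes, assays set up day 5 (early, stage II/III) or day 10 (late, stage IV/V). Culture at 2−3% gametocytemia, 1.5% hematocrit, 48 h drug exposure at 37 °C under 90% N₂/5% O₂/5% CO₂. Lysates mixed with luciferin; bioluminescence read with 10 s integration. Dual-point: one biological repeat in technical triplicate. Methylene blue (5 μM) reference.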

Plasmodium falciparum [2] = test: Antiplasmodial activity against […] Plasmodium falciparum NF54 early gametocytes transfected with GFP-Luc […] incubated for 48 hrs by microscopy based luciferase reporter gene assay relative to control; format: functional, organism-based; conditions: NF54, 48 h
Procedure, shortened: (§2)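 Transgenic NF54-Pfs16-GFP-Luc gametocytes, read by luciferase reporter. Early assays were set up on day 5 (50% stage II/50% stage III) and late assays on day 10 (40% stage IV/60% stage V). Luciferin was added to lysates at room temperature and bioluminescence read. Methylene blue (5 μM) was the reference. Single-point screens at 1 and 5 μM used n=1 in technical triplicate. IC₅₀ came from a normalized nonlinear fit, n≥3 in triplicate.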

Plasmodium falciparum [3] = test: Antiplasmodial activity against […] Plasmodium falciparum NF54 early gametocytes transfected with GFP-Luc […] at 1 uM incubated for 48 hrs by microscopy based luciferase reporter gene assay relative to control; format: functional; procedure, shortened: as §1
Hemozoin [4] = test: Inhibition of beta-hematin formation […] incubated for 5 hrs by NP40 detergent-mediated assay
Procedure, shortened: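 Cell-free β-hematin formation assay in NP-40 (305.5 μM) lipid-mimic medium. Compounds from 20 mM stock serially diluted across wells, in duplicate. Hematin suspended in 1 M acetate buffer pH 4.8; plates incubated ~5 h at 37 °C. Then pyridine solution (with HEPES pH 7.4) and acetone added; absorbance at 405 nm. IC₅₀ by curve fit.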

[5] = Metabolic stability in mouse liver microsomes assessed as compound remaining at 1 uM incubated for 30 mins by LC-MS/MS analysis; format: ADME, Microsome; conditions: read-out: Stabilty
Procedure, shortened: (§3)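 Single-point design: 1 μM compound with 0.4 mg/mL liver microsomes in 0.1 M phosphate buffer pH 7.4 for 30 min. Quenched with ice-cold acetonitrile containing carbamazepine internal standard, centrifuged, analyzed by LC−MS/MS. Percent remaining from internal-standard-corrected peak areas at 30 min versus 0 min. Propranolol, midazolam and MMV390048 as controls.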

[6] = Resistance index, ratio of IC50 for antimalarial activity against asexual blood stage multi drug-resistant Plasmodium falciparum K1 to IC50 for antimalarial activity against asexual blood stage drug-sensitive Plasmodium falciparum NF54; format: functional
Procedure, shortened: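 Resistance index is IC₅₀(K1)/IC₅₀(NF54). Both IC₅₀s came from the [³H]-hypoxanthine incorporation assay, as means of ≥2 independent experiments.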

CHO = test: Cytotoxicity against CHO cells assessed as inhibition of cell viability by MTT assay; format: cell-based; conditions: Cricetulus griseus
Plasmodium falciparum [7] = test: Antiplasmodial activity against […] Plasmodium falciparum NF54 late gametocytes transfected with GFP-Luc […] at 1 uM incubated for 48 hrs by microscopy based luciferase reporter gene assay relative to control; format: functional; procedure, shortened: as §1
Plasmodium falciparum [8] = test: Antimalarial activity against asexual blood stage drug-sensitive Plasmodium falciparum NF54 infected in erythrocytes assessed as reduction in parasitemia incubated up to 72 hrs by [3H]hypoxanthine incorporation assay; format: functional, organism-based
Procedure, shortened: (§4)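 [³H]-Hypoxanthine incorporation assay (modified) on asexual blood-stage P. falciparum in vitro. IC₅₀ values are means of ≥2 independent experiments.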

[9] = Selectivity index, ratio of IC50 for Cytotoxicity against CHO cells assessed as inhibition of cell viability by MTT assay to IC50 for antimalarial activity against asexual blood stage Plasmodium falciparum NF54 assessed as reduction in parasitemia incubated up to 72 hrs by [3H]hypoxanthine incorporation assay; format: toxicity, cell-based; conditions: hamster, read-out: Selectivity Index
Procedure, shortened: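 Selectivity index is IC₅₀(CHO)/IC₅₀(NF54). […] IC₅₀ came from nonlinear dose-response fitting. Parasite IC₅₀ came from the [³H]-hypoxanthine assay.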

[10] = Metabolic stability in human liver microsomes assessed as compound remaining at 1 uM incubated for 30 mins by LC-MS/MS analysis; format: ADME, Microsome; conditions: read-out: Stabilty; procedure, shortened: as §3
Hemozoin [11] = test: Inhibition of Beta-hematin in early ring stage Plasmodium falciparum parasitized red blood cells assessed as hemozoin formation formation after 32 hrs by Giemsa staining based haemocytometric counting method
Plasmodium berghei = test: Antimalarial activity against GFP-transfected Plasmodium berghei ANKA infected in NMRI mouse model assessed as reduction in parasitemia at 50 mg/kg, po dosed 4 times relative to control; format: functional; design: scale not given: the % may be the effect or the level left
Procedure, shortened: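 Mice (n = 3) infected with GFP-transfected P. berghei ANKA. Compound in 70% Tween-80/30% ethanol, diluted 10-fold in water, given orally at 4, 24, 48 and 72 h post-infection. Blood taken day 4 (96 h); parasitemia by flow cytometry, detection limit 0.1%. Activity = difference in mean % parasitemia between control and treated, as % of control.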

Plasmodium falciparum [12] = test: Antimalarial activity against asexual blood stage multi drug-resistant Plasmodium falciparum K1 infected in erythrocytes assessed as reduction in parasitemia incubated up to 72 hrs by [3H]hypoxanthine incorporation assay; format: functional, organism-based; procedure, shortened: as §4
[13] = Kinetic solubility of the compound in pH 6.5 incubated for 24 hrs by HPLC-DAD analysis; format: physicochemical; conditions: buffer, read-out: Kinetic_solubility
Procedure, shortened: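 Miniaturized shake-flask method. 10 mM DMSO stock dried down, phosphate buffer pH 6.5 added, shaken 24 h at 25 °C. Centrifuged 3500g for 15 min; supernatant analyzed by HPLC-DAD against 10−220 μM DMSO calibration curve. Reserpine, hydrocortisone and MMV390048 as controls.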

[14] = Metabolic stability in rat liver microsomes assessed as compound remaining at 1 uM incubated for 30 mins by LC-MS/MS analysis; format: ADME, Microsome; conditions: read-out: Stabilty; procedure, shortened: as §3
Plasmodium falciparum [15] = test: Antiplasmodial activity against […] Plasmodium falciparum NF54 early gametocytes transfected with GFP-Luc […] at 5 uM incubated for 48 hrs by microscopy based luciferase reporter gene assay relative to control; format: functional; procedure, shortened: as §1
Plasmodium falciparum [16] = test: Antiplasmodial activity against […] Plasmodium falciparum NF54 late gametocytes transfected with GFP-Luc […] incubated for 48 hrs by microscopy based luciferase reporter gene assay relative to control; format: functional, organism-based; conditions: NF54, 48 h; procedure, shortened: as §2
[17] = Inhibition of tubulin polymerization in asexual blood stage Plasmodium falciparum NF54
[18] = system: Plasmodium falciparum NF54; test: Inhibition of tubulin polymerization in […] Plasmodium falciparum NF54 early gametocytes at 2400 nM incubated for 24 hrs by tubulin tracker Oregon Green staining method
Procedure, shortened: (§5)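 Treatment at 600 nM for asexual parasites (~1% parasitemia, 5% hematocrit, sorbitol-synchronized rings) or 2400 nM for early gametocytes (~2% gametocytemia, 2% hematocrit, 20% I/60% II/20% III). 24 h at 37 °C, 90% N₂/5% CO₂/5% O₂, DMSO <0.1%. Stained with 250 nM Tubulin Tracker Oregon Green 488 for 30 min and Hoechst (100 nM) for 10 min. PBS-washed, imaged live by confocal microscopy. Colchicine (20 μM) positive control.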

[19] = system: Plasmodium falciparum NF54; test: Inhibition of tubulin polymerization in asexual blood stage Plasmodium falciparum NF54 at 600 nM incubated for 24 hrs by tubulin tracker Oregon Green staining method; procedure, shortened: as §5
[20] = system: Plasmodium falciparum NF54; test: Inhibition of tubulin polymerization in asexual stage (II) Plasmodium falciparum NF54 early gametocytes at 2400 nM incubated for 24 hrs by tubulin tracker Oregon Green staining method; procedure, shortened: as §5
[21] = system: Plasmodium falciparum NF54; test: Inhibition of tubulin polymerization in asexual stage (I) Plasmodium falciparum NF54 early gametocytes at 2400 nM incubated for 24 hrs by tubulin tracker Oregon Green staining method; procedure, shortened: as §5

SMILES | inhibition at 5 µM (Plasmodium falciparum [1]) [%] | IC50 (Plasmodium falciparum [2]) [nM] | inhibition at 1 µM (Plasmodium falciparum [3]) [%] | remaining at 0.5 h, 1 µM [5] [%] | Ratio IC50 [6] | IC50 (CHO) [µM] | inhibition at 1 µM (Plasmodium falciparum [7]) [%] | IC50 (Plasmodium falciparum [8]) [nM] | selectivity ratio at 72 h [9] | remaining at 0.5 h, 1 µM [10] [%] | Activity (Plasmodium berghei) [%] | IC50 (Plasmodium falciparum [12]) [nM] | solubility kinetic at 24 h [13] [µM] | remaining at 0.5 h, 1 µM [14] [%] | inhibition at 5 µM (Plasmodium falciparum [15]) [%] | IC50 (Plasmodium falciparum [16]) [nM] | IC50 [17] [µM] | other results
CCNCc1cc(Cl)cc(Nc2nc3ccccc3n2Cc2ccc(C(F)(F)F)cc2)c1O | 8 | 430 | 66 | 73 | 0.39 | 33.8 | 0 | 280 | 121 | 94 | <40 | 110 | 12 (≈ 5.7 µg/mL) | 66 | 91 | > 5000 | – | IC50 (Hemozoin [4]): 33.3 µM; Activity (Hemozoin [11]): inactive
CCN(CC)Cc1cc(F)cc(Nc2nc3ccccc3n2Cc2ccc(C(F)(F)F)cc2)c1O | 10 | 97 | 74 | – | 1.12 | > 50 | 0 | 170 | > 294 | – | – | 190 | – | – | 90 | > 5000 | – | –
Cc1cc(CNC(C)(C)C)c(O)c(Nc2nc3ccccc3n2Cc2ccc(C(F)(F)F)cc2)c1 | 62 | 920 | 45 | 62 | 0.58 | 30 | 0 | 400 | 75.1 | 99 | <40 | 230 | 50 (≈ 24.1 µg/mL) | 41 | 96 | – | – | –
CCCSc1ccc2[nH]c(NC(=O)OC)nc2c1 [ALBENDAZOLE] | – | – | – | – | – | – | – | – | – | – | – | – | – | – | – | – | 30 | –
COC(=O)Nc1nc2cc(C(=O)c3cccs3)ccc2[nH]1 [NOCODAZOLE] | – | – | – | – | – | – | – | – | – | – | – | – | – | – | – | – | 17 | –
CC(C)(C)NCc1cc(Cl)cc(Nc2nc3cc(F)c(F)cc3n2Cc2ccc(C(F)(F)F)cc2)c1O | 1 | 690 | 14 | 94 | 0.47 | > 50 | 31 | 190 | > 263 | 89 | <40 | 90 | < 5 | 94 | 70 | – | – | –
COC(=O)Nc1nc2cc(C(=O)c3ccccc3)ccc2[nH]1 [MEBENDAZOLE] | – | – | – | – | – | – | – | – | – | – | – | – | – | – | – | – | 200 | –
CCNCc1cc(C)cc(Nc2nc3cc(F)c(F)cc3n2Cc2ccc(C(F)(F)F)cc2)c1O | 24 | 210 | 86 | 93 | 0.5 | 2.04 | 0 | 260 | 7.84 | 99 | – | 130 | 16 (≈ 7.85 µg/mL) | 77 | 94 | 2330 | – | –
CCNCc1cc(Cl)cc(Nc2nc3ccccc3[nH]2)c1O | 31 | – | 0 | 97 | 2.93 | > 50 | 0 | 300 | > 166 | 93 | <40 | 880 | 200 (≈ 63.4 µg/mL) | 98 | 23 | – | – | IC50 (Hemozoin [4]): 12.7 µM; inhibition [18]: Active; inhibition [19]: Active; Activity (Hemozoin [11]): Active; inhibition [20]: Active; inhibition [21]: inactive
COc1cc2c(c(OC)c1OC)-c1ccc(OC)c(=O)cc1[C@@H](NC(C)=O)CC2 [COLCHICINE] | – | – | – | – | – | – | – | – | – | – | – | – | – | – | – | – | 10 | –
CCN(CC)Cc1cc(Cl)cc(Nc2nc3ccccc3n2Cc2ccc(C(F)(F)F)cc2)c1O | 10 | 56 | 69 | – | 0.33 | > 50 | 2 | 150 | > 333 | – | – | 50 | – | – | 89 | 1900 | – | –
